Data set [1] deals with T1, HINT1 (adenosine 5'-monophosphoramidase) (Homo sapiens, UniProt P49773). In words: Stability in human HeLa cell lysate assessed as HINT-1-mediated phosphoramidase activity by measuring compound remaining at 1 mM after 22 hrs by RP-HPLC analysis relative to control. It counts as ADME, cell-based. As to conditions: read-out: Stability. In outline:
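HeLa lysate from confluent cells, sonicated in PBS with protease inhibitors. Substrate 1 mM in 20 mM Na-HEPES pH 7.2, 0.5 mM MgCl2, 22 h at 37 °C. Ice-quenched, heat-denatured, centrifuged. C18 RP-HPLC (acetonitrile 0–8% in 0.1 M TEAB pH 7.4) at 260 nm; intact substrate quantified by peak integration; mean ± SE of at least duplicate.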

Data set [2] can be described thus: Inhibition of Escherichia coli DNA polymerase 1 with 3' to 5'-exonucleolytic activity using dCTP as substrate assessed as single base extension reaction after 2 hrs. Put shortly:
(§1)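 Compound (0.4–2.0 mM; 1- to 5-fold over dCTP) added together with 0.4 mM dCTP in 0.05 M Tris-HCl pH 8.0, 5 mM MgCl2, 1 mM DTT, 2 h at 37 °C. The n+1 product was quantified after 20% PAGE/7 M urea and autoradiography; EC50 is the concentration giving 50% inhibition.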

In data set [3] the test system is HeLa. Kind of data set: Cytotoxicity against human HeLa cells assessed as reduction of cell survival after 96 hrs by MTT assay. It counts as functional, cell-based. In outline: (§2)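 HeLa seeded at 7×10^3 and CFPAC at 10^4 per well in RPMI 1640 with 10% FCS under 5% CO2. After 24 h, exposure to compounds (aqueous 100 mM stock; final 1 mM to 1×10^-6 mM) for 72 or 96 h. MTT 2 h, formazan dissolved in 20% SDS/50% DMF pH 4.7, A570/650. Untreated cells = 100%; IC50 from dose-response curves, 2 independent experiments in triplicate.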

Data set [4] has as its system HeLa. In words: Cytotoxicity against human HeLa cells assessed as reduction of cell survival after 72 hrs by MTT assay. The class given is functional, cell-based. In outline:
as §2
Background: Formazan colour is commonly taken as a measure of viable cells.

Data set [5] concerns CFPAC-1. In words: Cytotoxicity against human CFPAC-1 cells assessed as reduction of cell survival after 72 hrs by MTT assay. The class given is functional, cell-based. As to conditions: CFPAC-1, 72 h. Put shortly:
as §2

Data set [6] is described as follows: Stability of the compound in ammonium acetate buffer at 20 mM at pH 3 to 11 after 2 to 24 hrs by RP-HPLC analysis. The class given is physicochemical. Particulars: pH 3, 20000 µM. Put shortly:
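Compounds at 20 mM in 0.1 M ammonium acetate buffered solutions, pH 3–11, kept at room temperature; sampled at 2, 8 and 24 h and monitored by RP-HPLC on a C18 column.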

A short description of data set [7]: Inhibition of Escherichia coli DNA polymerase 1 without 3' to 5'-exonucleolytic activity using dCTP as substrate assessed as single base extension reaction after 2 hrs. Put shortly: as §1
In data set [8] the test system is Escherichia coli. Kind of data set: Activity of Escherichia coli DNA polymerase 1 without 3' to 5'-exonucleolytic activity after 2 hrs by single base extension reaction based electrophoresis method. Put shortly:
(§3)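 Test compound with KF+ or KF- (1U) in 0.05 M Tris-HCl pH 8.0, 5 mM MgCl2, 1 mM DTT, 2 h at 37 °C, then heat-denatured. Read-out was 20% PAGE/7 M urea, autoradiography and quantitation of n+1 product; dCTP reaction served as control.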

The target of data set [9] is Adenosine 5'-monophosphoramidase HINT1 (Oryctolagus cuniculus, UniProt P80912). In words: Stability assessed as rabbit recombinant HINT1-mediated compound hydrolysis at 1 mM after 22 hrs by RP-HPLC analysis. It counts as ADME. Particulars: 1000 µM. Put shortly:
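Recombinant Hint-1 was expressed from pSGA02-HINT in E. coli BL21, purified on AMP-agarose, and dialysed into 20 mM Tris pH 7.5/150 mM NaCl. Substrate 1 mM in 20 mM Na-HEPES pH 7.2, 0.5 mM MgCl2 with rHint-1, 22 h at 37 °C. Analysed by C18 RP-HPLC at 260 nm via peak integration; mean ± SE of at least duplicate.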

Data set [10] has as its system K562. In words: Cytotoxicity against human K562 cells assessed as reduction of cell survival after 48 hrs by MTT assay. It counts as functional, cell-based. As to conditions: K562, 48 h. In outline:
(§4)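 HUVEC (from fresh umbilical cords, gelatin-coated dishes, RPMI 1640 with 20% FBS, heparin, ECGF) and K562 (RPMI 1640, 10% FCS) were seeded at 7×10^3 per well. After 24 h, exposure for 48 h to compounds from 100 mM aqueous stock, final 1 mM down to 1×10^-6 mM. MTT read at 570/650 nm; untreated = 100%; IC50 from dose-response curves, mean of 2 experiments in triplicate.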

The test system of data set [11] is HUVEC. In words: Cytotoxicity against HUVEC assessed as cell after 48 hrs by MTT assay. It counts as cell-based. As to conditions: Homo sapiens. Put shortly: as §4
Data set [12] relates to Thermococcus sp. 9oN-7. Kind of data set: Activity of Thermococcus sp. 9oN-7 therminator DNA polymerase after 2 hrs by single base extension reaction based electrophoresis method.
The test system of data set [13] is Escherichia coli. In words: Activity of Escherichia coli DNA polymerase 1 with 3' to 5'-exonucleolytic activity after 2 hrs by single base extension reaction based electrophoresis method. In outline: as §3
In data set [14] the test system is Thermococcus sp. 9oN-7. Kind of data set: Inhibition of Thermococcus sp. 9oN-7 therminator DNA polymerase assessed as single base extended product level after 1 hr by single base extension reaction based electrophoresis method. Also on record: concentration or dose not given beside the values.
Data set [15] has as its target T1, HINT1 (adenosine 5'-monophosphoramidase). In words: Stability in human K562 cell lysate assessed as HINT-1-mediated phosphoramidase activity by measuring compound remaining at 1 mM after 22 hrs by RP-HPLC analysis relative to control. It counts as ADME, cell-based. Particulars: read-out: Stability. Put shortly:
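K562 lysate from confluent cells, scraped and sonicated in PBS with protease inhibitors. Substrate 1 mM in 20 mM Na-HEPES pH 7.2, 0.5 mM MgCl2, with lysate protein, 22 h at 37 °C. Quenched on ice, heat-denatured, centrifuged. Supernatant analysed by C18 RP-HPLC (0–8% acetonitrile in 0.1 M TEAB pH 7.4, 20 min) at 260 nm. Peaks integrated; products identified by co-injection; mean ± SE, at least duplicate.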

The test system of data set [16] is CFPAC-1. In words: Cytotoxicity against human CFPAC-1 cells assessed as reduction of cell survival after 96 hrs by MTT assay. It counts as functional, cell-based. Particulars: CFPAC-1, 96 h. Put shortly: as §2

Active and inactive are the calls of the source. The rule behind the calls is not given here.

4 compounds from ChEMBL document CHEMBL3232882, “N-Acyl-phosphoramidates as potential novel form of gemcitabine prodrugs” (Bioorg Med Chem, 2014) can be followed below.

A word on the EC50: it is the concentration needed to bring the measured effect to its halfway point. For orientation: IC50 means the concentration needed to halve the response being measured.

T1 sequence (P49773 whole entry): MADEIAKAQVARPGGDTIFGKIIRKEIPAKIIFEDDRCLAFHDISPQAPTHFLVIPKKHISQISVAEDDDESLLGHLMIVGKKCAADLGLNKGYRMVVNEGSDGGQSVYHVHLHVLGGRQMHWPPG
Chain of Adenosine 5'-monophosphoramidase HINT1 (P80912 whole entry): as the sequence (P49773 whole entry) above, with R37Q, V65A, D69A, N91K, H122N counted along it

For `CC(=O)NP(=O)(S)OC[C@H]1O[C@@H](n2ccc(N)nc2=O)C(F)(F)[C@@H]1O` (some centres undefined), the remaining at 22 h, 1000 µM in [1] was 100%; in [15] it was 88.4%. The half-maximal effective concentration (EC50) in data set [2] and in data set [7] was over 2000 µM in each case. In addition, the concentration for half-maximal inhibition (IC50) was 700 µM in data set [3]; over 1000 µM in data set [4]; 525 µM in data set [5]; 500 µM in data set [10]; over 1000 µM in data set [11]; 475 µM in data set [16]. The Stability result in [6] and in data set [9] was “Stable” throughout. The outcome in data set [8], in [12] and in [13] was inactive. Besides, the Activity in data set [14] was 100%.
Turning to `Nc1ccn([C@@H]2O[C@H](COP(=O)(O)NC(=O)c3cccnc3)[C@@H](O)C2(F)F)c(=O)n1`, the results for the remaining at 22 h, 1000 µM in data set [1] and in data set [15] were 95.5% and 86.8%, respectively. In addition, the EC50 stood at 750 µM in data set [2] and 520 µM in data set [7]. Also, the IC50 was 1.4 µM in data set [3]; 10 µM in data set [4]; 0.42 µM in [5]; over 1000 µM in [10]; 50 µM in data set [11]; 0.4 µM in data set [16]. Also, the Stability result in data set [6] and in [9] was “Stable” in each case. In addition, the result in [8], in data set [12] and in [13] was inactive. Further, in data set [14], the Activity came out at 100%.
Consider `CC(=O)NP(=O)(O)OC[C@H]1O[C@@H](n2ccc(N)nc2=O)C(F)(F)[C@@H]1O`, for which the remaining at 22 h, 1000 µM in data set [1] is 94.1%; in data set [15] it was 85.1%. Also, the results for the EC50 in [2] and in data set [7] were 710 µM and 510 µM, respectively. Also, the IC50 in [3] turned out to be 1 µM; in [4], 15 µM; in data set [5], 0.57 µM; in data set [10] it was 0.5 µM; in [11] it was 0.09 µM; in [16], 0.42 µM. Moreover, the Stability entry in [6] and in data set [9] was “Stable” each time. In addition, the result in data set [8], in data set [12] and in data set [13] was inactive. In addition, the Activity in data set [14] worked out at 100%.
As for `Nc1ccn([C@@H]2O[C@H](COP(=O)(S)NC(=O)c3cccnc3)[C@@H](O)C2(F)F)c(=O)n1` (some centres undefined), the remaining at 22 h, 1000 µM amounted to 100% in data set [1] and 93.4% in [15]. The figures for the EC50 in data set [2] and in [7] were 280 µM and 130 µM, respectively. In addition, the IC50 in data set [3] is 500 µM; in data set [4], over 1000 µM; in [5], 77.5 µM; in [10], over 1000 µM; in data set [11], over 1000 µM; in data set [16], 62.5 µM. The Stability entry in [6] and in data set [9] was “Stable” each time. The outcome in data set [8], in data set [12] and in data set [13] was inactive. Also, the Activity in data set [14] amounted to 100%.
